# Columns and labels:
# [1] = Selectivity ratio of EC50 for antiviral activity against HIV1 IIIB infected in human MT4 cells to EC50 for antiviral activity against HIV2 ROD infected in human MT4 cells; assay type: toxicity, cell-based
# Procedure, shortened: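 Ratio is EC50 against HIV-1 IIIB divided by EC50 against HIV-2 ROD. Both EC50 values come from MTT-read protection of infected MT-4 cells.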
# [2] = Selectivity index, ratio of CC50 for cytotoxicity against human MT4 cells to EC50 for antiviral activity against HIV2 ROD infected in human MT4 cells; assay type: toxicity, cell-based; conditions: read-out: Ratio CC50/EC50
# Procedure, shortened: (§1)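 SI is CC50 divided by EC50. CC50 comes from MTT viability of uninfected MT-4 cells. EC50 comes from MTT-read protection of MT-4 cells infected with HIV-1 IIIB or HIV-2 ROD. Each value was run in at least triplicate.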
# [3] = Selectivity index, ratio of CC50 for cytotoxicity against human MT4 cells to EC50 for antiviral activity against HIV1 IIIB infected in human MT4 cells; assay type: toxicity, cell-based; conditions: read-out: Ratio CC50/EC50; procedure, shortened: as §1
# [4] = Cytotoxicity against human MT4 cells assessed as reduction in cell viability incubated for 5 days by MTT assay; assay type: toxicity, cell-based; conditions: MT4 cells, time 5 day
# Procedure, shortened: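 Uninfected MT-4 cells were exposed to compound, and viability was read by the MTT method. […] Each value was run in at least triplicate and averaged from at least three independent experiments.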
# [5] = test system: Human immunodeficiency virus 1; assay: Antiviral activity against HIV1 IIIB infected in human MT4 cells assessed as reduction in virus induced cytopathic effect measured after 5 days by MTT assay; assay type: functional, organism-based; conditions: Human immunodeficiency virus 1, IIIB, MT4, 120 h
# Procedure, shortened: (§2)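 MT-4 cells were infected with HIV-1 IIIB or HIV-2 ROD, and cell viability was read by MTT. […] Each value was run in at least triplicate and averaged from at least three independent experiments.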
# [6] = test system: Human immunodeficiency virus 2; assay: Antiviral activity against HIV2 ROD infected in human MT4 cells assessed as reduction in virus induced cytopathic effect measured after 5 days by MTT assay; assay type: functional, organism-based; conditions: Human immunodeficiency virus 2, ROD, MT4, 120 h; procedure, shortened: as §2
Structure (SMILES),Ratio EC50 [1],selectivity ratio [2],selectivity ratio [3],CC50 at 120 h [4],EC50 [5],EC50 [6]
COc1ccc(N(C)C(=O)[C@H](Cc2ccccc2)NC(=O)CN2CCN(C(=O)Cc3c[nH]c4ccc(O)cc34)CC2=O)cc1,1.06,> 1.12,> 1.06,> 209 µM,–,–
COc1ccc(N(C)C(=O)[C@H](Cc2ccccc2)NC(=O)CN2CCN(C(=O)Cc3c[nH]c4ccc(Br)cc34)CC2=O)cc1,–,< 1,< 1,16.4 µM,> 16.4 µM,> 16.4 µM
COc1ccc(N(C)C(=O)[C@H](Cc2ccccc2)NC(=O)Cn2ccc(NC(=O)c3ccc(N)cc3)cc2=O)cc1,> 11.04,11,–,189 µM,–,17.1 µM
COc1ccc(N(C)C(=O)[C@H](Cc2cc(F)cc(F)c2)NC(=O)CN2CCN(C(=O)c3ccc(NS(C)(=O)=O)cc3)CC2=O)cc1,0.88,> 1.04,> 1.18,> 190 µM,–,–
COc1ccc(-n2c(SCCF)nnc2[C@H](Cc2ccccc2)NC(=O)Cc2c(C)[nH]c3ccccc23)cc1,0.3,6,20,–,1.24 µM,4.07 µM
COc1ccc(-n2c(SCCN(C)C)nnc2[C@H](Cc2ccccc2)NC(=O)Cc2c(C)[nH]c3ccccc23)cc1,< 0.04,–,27,–,0.85 µM,> 22.9 µM
COc1ccc(N(C)C(=O)[C@H](Cc2ccccc2)NC(=O)Cn2ccc(NC(=O)c3ccc(Cl)cc3)cc2=O)cc1,–,–,–,25.5 µM,> 25.5 µM,> 25.5 µM
COc1ccc(N(C)C(=O)[C@H](Cc2cc(F)cc(F)c2)NC(=O)CN(CC2CCCCC2)C(=O)Cc2c[nH]c3ccc(Br)cc23)cc1,–,< 1,< 1,17.6 µM,> 17.6 µM,> 17.6 µM
COc1ccc(N(C)C(=O)[C@H](Cc2ccccc2)NC(=O)CN2CCN(C(=O)c3ccc(NC(=O)C(F)(F)F)cc3)CC2=O)cc1,10.54,> 13.1,> 1.24,> 195 µM,–,15 µM
COc1ccc(N(C)C(=O)[C@H](Cc2cc(F)cc(F)c2)NC(=O)CN(Cc2ccc(C#N)cc2)C(=O)Cc2ccc3ccccc3c2)cc1,1.17,> 1,–,> 189 µM,–,–
COc1ccc(-n2c(SCC#N)nnc2[C@H](Cc2ccccc2)NC(=O)Cc2c(C)[nH]c3ccccc23)cc1,0.22,36,163,–,0.59 µM,2.69 µM
COc1ccc(-n2c(SCCC3CCCCC3)nnc2[C@H](Cc2ccccc2)NC(=O)Cc2c(C)[nH]c3ccccc23)cc1,–,–,–,> 206 µM,–,–
COc1ccc(N(C)C(=O)[C@H](Cc2ccccc2)NC(=O)Cn2ccc(NC(=O)c3ccc(Br)cc3)cc2=O)cc1,–,–,–,23.5 µM,> 23.5 µM,> 23.5 µM
COc1ccc(N(C)C(=O)[C@H](Cc2cc(F)cc(F)c2)NC(=O)CN(Cc2ccccc2)C(=O)Cc2ccc3ccccc3c2)cc1,–,< 1,< 1,176 µM,–,> 18.9 µM
COc1ccc(-n2c(SCCC(F)(F)F)nnc2[C@H](Cc2ccccc2)NC(=O)Cc2c(C)[nH]c3ccccc23)cc1,< 0.09,–,11,30.8 µM,2.87 µM,> 30.8 µM
COc1ccc(N(C)C(=O)[C@H](Cc2ccccc2)NC(=O)Cn2ccc(NC(=O)c3ccc([N+](=O)[O-])cc3)cc2=O)cc1,–,–,–,31.9 µM,> 31.9 µM,> 31.9 µM

Structure (SMILES),Ratio EC50 [1],selectivity ratio [2],selectivity ratio [3],CC50 at 120 h [4],EC50 [5],EC50 [6]
COc1ccc(-n2c(SCc3ccncc3)nnc2[C@H](Cc2ccccc2)NC(=O)Cc2c(C)[nH]c3ccccc23)cc1,0.68,6,9,–,2.89 µM,4.27 µM
COc1ccc(N(C)C(=O)[C@H](Cc2cc(F)cc(F)c2)NC(=O)CN2CCN(C(=O)Cc3c[nH]c4ccc(O)cc34)CC2=O)cc1,–,2.65,< 1,132 µM,–,49.6 µM
COc1ccc(-n2c(SCCCN3CCOCC3)nnc2[C@H](Cc2ccccc2)NC(=O)Cc2c(C)[nH]c3ccccc23)cc1,0.16,13,83,–,0.59 µM,3.73 µM
COc1ccc(N(C)C(=O)[C@H](Cc2cc(F)cc(F)c2)NC(=O)CN2CCN(C(=O)c3ccc(NC(C)=O)cc3)CC2=O)cc1,0.92,1.02,1.11,196 µM,–,–
COc1ccc(-n2c(SCc3cccnc3)nnc2[C@H](Cc2ccccc2)NC(=O)Cc2c(C)[nH]c3ccccc23)cc1,< 0.38,–,8,24 µM,2.99 µM,> 7.81 µM
COc1ccc(N(C)C(=O)[C@H](Cc2ccccc2)NC(=O)CN2CCN(C(=O)c3ccc(NS(C)(=O)=O)cc3)CC2=O)cc1,< 0.96,–,> 1.05,> 201 µM,–,–
COc1ccc(N(C)C(=O)[C@H](Cc2ccccc2)NC(=O)Cn2ccc(NC(=O)c3ccc4ccccc4c3)cc2=O)cc1,–,–,–,27.6 µM,> 27.6 µM,> 27.6 µM
COc1ccc(-n2c(SCc3ccc(B(O)O)cc3)nnc2[C@H](Cc2ccccc2)NC(=O)Cc2c(C)[nH]c3ccccc23)cc1,< 0.13,–,8,20.8 µM,2.71 µM,> 20.8 µM
COc1ccc(-n2c(SCCN3CCOCC3)nnc2[C@H](Cc2ccccc2)NC(=O)Cc2c(C)[nH]c3ccccc23)cc1,0.16,16,103,–,0.79 µM,4.98 µM
COc1ccc(N(C)C(=O)[C@H](Cc2cc(F)cc(F)c2)NC(=O)CN(Cc2ccc(F)cc2)C(=O)Cc2c(C)[nH]c3ccccc23)cc1,< 0.12,–,8,22.6 µM,2.79 µM,> 22.6 µM
COc1ccc(N(C)C(=O)[C@H](Cc2ccccc2)NC(=O)CN2CCN(C(=O)c3ccc(NC(=O)C4CC4)cc3)CC2=O)cc1,> 11.15,11.2,< 1,168 µM,–,15 µM
COc1ccc(N(C)C(=O)[C@H](Cc2cc(F)cc(F)c2)NC(=O)CN(Cc2ccc(F)cc2)C(=O)Cc2ccc3ccccc3c2)cc1,–,–,–,> 160 µM,–,–
COc1ccc(N(C)C(=O)[C@H](Cc2cc(F)cc(F)c2)NC(=O)CN(Cc2ccc(F)cc2)C(=O)Cc2cccc3ccccc23)cc1,> 32.6,> 33,–,> 191 µM,–,5.87 µM
COc1ccc(N(C)C(=O)[C@H](Cc2ccccc2)NC(=O)CN2CCN(C(=O)c3ccc(NC(C)=O)cc3)CC2=O)cc1,1.1,> 1.16,> 1.05,> 213 µM,–,–
COC(=O)C(C)(C)Sc1nnc([C@H](Cc2ccccc2)NC(=O)Cc2c(C)[nH]c3ccccc23)n1-c1ccc(OC)cc1,0.13,–,8,22.6 µM,2.88 µM,> 22.6 µM
